From ChEMBL document CHEMBL2157873, “Development and characterization of endocannabinoid hydrolases FAAH and MAGL inhibitors bearing a benzotriazol-1-yl carboxamide scaffold” (Bioorg Med Chem, 2012) come the findings set out here.

For one assay, the species on record is Homo sapiens. Briefly: Selectivity ratio of IC50 for human recombinant FAAH to IC50 for human MAGL. The procedure, abridged:
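Selectivity calculated as IC50 for human FAAH divided by IC50 for human MAGL. Both IC50 values from radiometric hydrolysis assays: [3H]-AEA with MBP-fused FAAH and [3H]-2-OG with pure MAGL. Each assay had 30 min inhibitor preincubation. Means of three independent experiments in duplicate.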

The next assay has as its target T1, Monoglyceride lipase (Homo sapiens, UniProt Q99685).
T1 sequence (Q99685 whole entry): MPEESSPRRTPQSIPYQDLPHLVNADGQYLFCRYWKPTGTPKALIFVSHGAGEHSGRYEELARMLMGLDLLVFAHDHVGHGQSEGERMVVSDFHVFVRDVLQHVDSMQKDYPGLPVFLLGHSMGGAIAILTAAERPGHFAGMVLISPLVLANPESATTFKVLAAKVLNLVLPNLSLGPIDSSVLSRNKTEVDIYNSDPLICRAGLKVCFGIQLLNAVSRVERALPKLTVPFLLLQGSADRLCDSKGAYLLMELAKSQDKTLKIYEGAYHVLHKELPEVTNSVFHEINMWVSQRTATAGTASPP
Briefly: Inhibition of human MAGL assessed as [3H]-2-OG hydrolysis preincubated for 30 mins before [3H]-2-OG addition measured after 10 mins by liquid scintillation counting. In outline: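 [3H]-2-oleoylglycerol then added at 10 µM final. Stopped with methanol-chloroform (1:1), centrifuged 5 min at 700 g, aqueous-phase radioactivity read by liquid scintillation, no-enzyme blank subtracted. Means of three independent experiments in duplicate.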

Assay [1] addresses T2, Fatty-acid amide hydrolase 1 (Homo sapiens, UniProt O00519).
T2 sequence (O00519 whole entry): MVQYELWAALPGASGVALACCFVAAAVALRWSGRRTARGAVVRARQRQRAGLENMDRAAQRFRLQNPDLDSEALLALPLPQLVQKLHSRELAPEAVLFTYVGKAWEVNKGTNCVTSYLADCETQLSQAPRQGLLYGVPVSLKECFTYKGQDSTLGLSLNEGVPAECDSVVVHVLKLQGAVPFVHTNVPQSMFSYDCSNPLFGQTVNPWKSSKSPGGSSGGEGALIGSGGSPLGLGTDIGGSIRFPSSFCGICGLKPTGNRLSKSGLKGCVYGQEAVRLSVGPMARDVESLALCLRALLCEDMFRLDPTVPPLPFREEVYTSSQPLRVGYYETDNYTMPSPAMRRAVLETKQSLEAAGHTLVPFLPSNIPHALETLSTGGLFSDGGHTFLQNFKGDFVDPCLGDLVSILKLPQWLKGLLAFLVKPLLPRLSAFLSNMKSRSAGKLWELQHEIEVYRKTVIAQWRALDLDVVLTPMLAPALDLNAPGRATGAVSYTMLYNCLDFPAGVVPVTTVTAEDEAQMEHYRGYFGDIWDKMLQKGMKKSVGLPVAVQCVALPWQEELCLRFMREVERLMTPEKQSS
Briefly: Inhibition of human recombinant FAAH assessed as [3H]-AEA hydrolysis preincubated for 30 mins […] measured after 10 mins by liquid scintillation counting. The procedure, abridged:
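Human FAAH fused to maltose-binding protein, preincubated 30 min at 22 °C with inhibitor at various concentrations (Tris 10 mM, EDTA 1 mM, pH 8.0, inhibitor in DMSO). [3H]-anandamide (50,000 dpm) added, 10 min at 37 °C. Stopped with cold methanol/chloroform (1:1), aqueous-phase radioactivity by scintillation, blank subtracted, percent of control fitted as dose-response. Three independent experiments in duplicate.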

Assay [2] has as its target T3, Fatty-acid amide hydrolase 1 (Homo sapiens) (UniProt O00519).
T3 sequence (whole entry): T2 sequence (O00519 whole entry)
Briefly: Inhibition of human recombinant FAAH assessed as [3H]-AEA hydrolysis preincubated for 30 mins […] measured at 10^-5 M after 10 mins by liquid scintillation counting.

Molecules are shown by their SMILES. A value given as a limit tells only on which side of the number the result lay.

On to `O=C(N1CCN(Cc2cccc([N+](=O)[O-])c2)CC1)n1nnc2ccccc21`, for which, in the assay listed under Homo sapiens, the Ratio IC50 was determined as 5.4. Moreover, the IC50 was found to be 8 nM at Monoglyceride lipase and 43 nM in assay [1].
The corresponding values for `Cc1ccccc1N1CCN(C(=O)n2nnc3ccccc32)CC1` are 0.04, 71 nM and 3 nM.
The corresponding values for `O=C(N1CCN(Cc2ccc([N+](=O)[O-])cc2)CC1)n1nnc2ccccc21` are 7.6, 12 nM and 89 nM.
The corresponding values for `CN(C)C(=O)c1cccc(CN2CCN(C(=O)n3nnc4ccccc43)CC2)c1` are 2.7, 102 nM and 275 nM.
Turning to `O=C(N1CCN(Cc2ccc3ccccc3c2)CC1)n1nnc2ccccc21`, the Ratio IC50 in the assay filed under Homo sapiens was 1.3. In addition, the IC50 at Monoglyceride lipase is 9 nM; in assay [1], 12 nM.
On the same counts, the results for `CN1CCN(C(=O)c2cccc(CN3CCN(C(=O)n4nnc5ccccc54)CC3)c2)CC1` are 4.3, 324 nM and 1380 nM.
The corresponding values for `O=C(N1CCN(c2ccccc2F)CC1)n1nnc2ccccc21` are 0.44, 30 nM and 13 nM.
The corresponding values for `O=C(c1cccc(CN2CCN(C(=O)n3nnc4ccccc43)CC2)c1)N1CCCCC1` are 1.6, 36 nM and 58 nM.
Consider `CC(C)NC(=O)c1ccc(N2CCN(C(=O)n3nnc4ccccc43)CC2)c([N+](=O)[O-])c1`, for which the Ratio IC50 in the assay filed under Homo sapiens was determined as 0.43. Besides, the IC50 on Monoglyceride lipase is 372 nM; in assay [1], 158 nM.
The corresponding values for `O=C(c1cc(N2CCN(C(=O)n3nnc4ccccc43)CC2)ccc1[N+](=O)[O-])N1CCCCC1` are 60, 38 nM and 2290 nM.
On the same counts, the results for `O=C(N1CCN(Cc2ccc(Br)cc2)CC1)n1nnc2ccccc21` are 2.5, 9 nM and 22 nM.
On to `CN1CCN(C(=O)c2cc(N3CCN(C(=O)n4nnc5ccccc54)CC3)ccc2[N+](=O)[O-])CC1`, for which the Ratio IC50 in the assay listed under Homo sapiens is over 100. Moreover, the IC50 at Monoglyceride lipase turned out to be 141 nM. In addition, the inhibition in assay [2] turned out to be 40%.
Regarding `CC(C)NC(=O)c1cc(N2CCN(C(=O)n3nnc4ccccc43)CC2)ccc1[N+](=O)[O-]`, the Ratio IC50 in the assay listed under Homo sapiens was 8.9. The figures for the IC50 (on Monoglyceride lipase; in assay [1]) were 234 nM and 2090 nM, respectively.
On the same counts, the results for `O=C(N1CCN(Cc2cccc(Cl)c2)CC1)n1nnc2ccccc21` are 4.5, 2 nM and 9 nM.
On the same counts, the results for `O=C(N1CCN(Cc2ccc(F)cc2)CC1)n1nnc2ccccc21` are 1.5, 10 nM and 15 nM.
On the same counts, the results for `O=C(N1CCN(Cc2ccc(-c3ccccc3)cc2)CC1)n1nnc2ccccc21` are 0.3, 62 nM and 18 nM.
Take `O=C(NC1CCCCC1)c1cccc(CN2CCN(C(=O)n3nnc4ccccc43)CC2)c1`: the Ratio IC50 in the assay filed under Homo sapiens stood at 3.4. The IC50 on Monoglyceride lipase was 13 nM; in assay [1], 44 nM.
On the same counts, the results for `O=C(N1CCN(Cc2cccc(-c3ccccc3)c2)CC1)n1nnc2ccccc21` are 0.4, 23 nM and 9 nM.
The corresponding values for `O=C(N1CCN(c2ccc([N+](=O)[O-])cc2)CC1)n1nnc2ccccc21` are 1.7, 20 nM and 34 nM.
On the same counts, the results for `O=C(N1CCN(Cc2cccc3ccccc23)CC1)n1nnc2ccccc21` are 4, 3 nM and 13 nM.
`O=C(O)c1cccc(CN2CCN(C(=O)n3nnc4ccccc43)CC2)c1`: the Ratio IC50 in the assay filed under Homo sapiens is 41. The IC50 at Monoglyceride lipase was determined as 676 nM; in assay [1], 27500 nM.
On the same counts, the results for `O=C(N1CCN(c2ccccc2[N+](=O)[O-])CC1)n1nnc2ccccc21` are 0.08, 224 nM and 19 nM.
Consider `COc1ccc(N2CCN(C(=O)n3nnc4ccccc43)CC2)cc1`, for which the Ratio IC50 in the assay listed under Homo sapiens worked out at 0.47. The IC50 at Monoglyceride lipase was determined as 32 nM; in assay [1] it was 15 nM.
On the same counts, the results for `O=C(N1CCN(c2ccccc2)CC1)n1nnc2ccccc21` are 0.5, 21 nM and 11 nM.
On the same counts, the results for `O=C(N1CCC(Cc2ccccc2)CC1)n1nnc2ccccc21` are 0.7, 3 nM and 2 nM.
As to `O=C(N1CCN(Cc2ccccc2)CC1)n1nnc2ccccc21`, the Ratio IC50 in the assay listed under Homo sapiens amounted to 2.4. Moreover, the IC50 on Monoglyceride lipase amounted to 8 nM; in assay [1], 19 nM.
Consider `O=C(c1cc(N2CCN(C(=O)n3nnc4ccccc43)CC2)ccc1[N+](=O)[O-])N1CCOCC1`, for which the Ratio IC50 in the assay listed under Homo sapiens is over 100. Moreover, the IC50 at Monoglyceride lipase came out at 162 nM. The inhibition in assay [2] was 40%.
Take `O=C(c1ccc(N2CCN(C(=O)n3nnc4ccccc43)CC2)c([N+](=O)[O-])c1)N1CCOCC1`: the Ratio IC50 in the assay filed under Homo sapiens came to 2. In addition, the figures for the IC50 (on Monoglyceride lipase; in assay [1]) were 955 nM and 1950 nM, respectively.
Turning to `O=C(NCCc1ccc(O)c(O)c1)n1nnc2ccccc21`, the IC50 at Monoglyceride lipase was determined as 10500 nM.
Turning to `O=C(NC1CCCCC1)c1cc(N2CCN(C(=O)n3nnc4ccccc43)CC2)ccc1[N+](=O)[O-]`, the Ratio IC50 in the assay listed under Homo sapiens was 12. In addition, the IC50 at Monoglyceride lipase was found to be 41 nM; in assay [1], 490 nM.
On the same counts, the results for `O=C(N1CCN(C/C=C/c2ccccc2)CC1)n1nnc2ccccc21` are 0.8, 33 nM and 28 nM.
The corresponding values for `O=C(N1CCN(Cc2ccc(Cl)cc2)CC1)n1nnc2ccccc21` are 1.5, 11 nM and 17 nM.
On the same counts, the results for `CN(C)C(=O)c1cc(N2CCN(C(=O)n3nnc4ccccc43)CC2)ccc1[N+](=O)[O-]` are 79, 63 nM and 5010 nM.
Consider `O=C(Nc1ccccc1)c1cccc(CN2CCN(C(=O)n3nnc4ccccc43)CC2)c1`, for which, in the assay listed under Homo sapiens, the Ratio IC50 was 4.8. Besides, the IC50 was 7 nM on Monoglyceride lipase and 35 nM in assay [1].
The corresponding values for `O=C(N1CCN(Cc2ccccc2-c2ccccc2)CC1)n1nnc2ccccc21` are 1, 33 nM and 32 nM.
The corresponding values for `O=C(Nc1ccccc1)c1cc(N2CCN(C(=O)n3nnc4ccccc43)CC2)ccc1[N+](=O)[O-]` are 19, 19 nM and 363 nM.

The IC50 is the concentration at which inhibition is half-maximal. A word on the inhibition: it is the relative decrease from the control value, in per cent.
